ChEMBL document CHEMBL1138051, “Photodynamic therapy agent with a built-in apoptosis sensor for evaluating its own therapeutic outcome in situ” (2006)

How the values were obtained:
Assay type in all cases: functional
[1] = system: HepG2; test: Viability of human HepG2 cells at 1 uM relative to control by MTT assay; details: read-out: Survival
Method in brief: (§1)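 HepG2 cells seeded 50000/well in complete DMEM and grown overnight at 37 °C. They were then exposed for 20 h to drug in DMEM with 0.8% BSA and rinsed. Cells were kept in dark with no illumination, then incubated 24 h at 37 °C. MTT 0.5 mg/mL was given for 2 h and solubilised in 70% 2-propanol/0.1 M HCl, with A570 read. Viability is relative to untreated cells (100%), 3 wells/condition, 3-8 experiments, mean ± standard error.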

[2] = system: HepG2; test: Viability of human HepG2 cells in presence of 1 J/cm2 light at 1 uM relative to control by MTT assay; details: HepG2, light or radiation study, read-out: Survival
Method in brief: (§2)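 HepG2 cells were plated 50000/well, grown overnight, then loaded 20 h with drug in DMEM/0.8% BSA. After rinsing into complete DMEM they were irradiated with a 670 nm laser at 20 mW/cm2 fluence rate. They were then incubated 24 h at 37 °C, given MTT 0.5 mg/mL for 2 h, solubilised in acidified 2-propanol, and A570 was read. Viability is versus untreated cells (100%), 3 wells/condition, 3-8 experiments, mean ± standard error.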

[3] = system: HepG2; test: Viability of human HepG2 cells in presence of 5 J/cm2 light at 1 uM relative to control by MTT assay; details: HepG2, light or radiation study, read-out: Survival; method in brief: as §2
[4] = system: HepG2; test: Viability of human HepG2 cells in presence of 7.5 J/cm2 light at 1 uM relative to control by MTT assay; details: HepG2, light or radiation study, read-out: Survival; method in brief: as §2
[5] = system: HepG2; test: Viability of human HepG2 cells at 5 uM relative to control by MTT assay; details: read-out: Survival; method in brief: as §1
[6] = system: HepG2; test: Viability of human HepG2 cells in presence of 1 J/cm2 light at 5 uM relative to control by MTT assay; details: HepG2, light or radiation study, read-out: Survival; method in brief: as §2
[7] = system: HepG2; test: Viability of human HepG2 cells in presence of 5 J/cm2 light at 5 uM relative to control by MTT assay; details: HepG2, light or radiation study, read-out: Survival; method in brief: as §2
[8] = system: HepG2; test: Viability of human HepG2 cells in presence of 7.5 J/cm2 light at 5 uM relative to control by MTT assay; details: HepG2, light or radiation study, read-out: Survival; method in brief: as §2
[9] = system: HepG2; test: Viability of human HepG2 cells at 15 uM relative to control by MTT assay; details: read-out: Survival; method in brief: as §1
[10] = system: HepG2; test: Viability of human HepG2 cells in presence of 1 J/cm2 light at 15 uM relative to control by MTT assay; details: HepG2, light or radiation study, read-out: Survival; method in brief: as §2
[11] = system: HepG2; test: Viability of human HepG2 cells in presence of 5 J/cm2 light at 15 uM relative to control by MTT assay; details: HepG2, light or radiation study, read-out: Survival; method in brief: as §2
[12] = system: HepG2; test: Viability of human HepG2 cells in presence of 7.5 J/cm2 light at 15 uM relative to control by MTT assay; details: HepG2, light or radiation study, read-out: Survival; method in brief: as §2
[13] = system: HepG2; test: Viability of human HepG2 cells at 30 uM relative to control by MTT assay; details: read-out: Survival; method in brief: as §1
[14] = system: HepG2; test: Viability of human HepG2 cells in presence of 1 J/cm2 light at 30 uM relative to control by MTT assay; details: HepG2, light or radiation study, read-out: Survival; method in brief: as §2
[15] = system: HepG2; test: Viability of human HepG2 cells in presence of 5 J/cm2 light at 30 uM relative to control by MTT assay; details: HepG2, light or radiation study, read-out: Survival; method in brief: as §2
[16] = system: HepG2; test: Viability of human HepG2 cells in presence of 7.5 J/cm2 light at 30 uM relative to control by MTT assay; details: HepG2, light or radiation study, read-out: Survival; method in brief: as §2

With `C=Cc1c(C)c2cc3[nH]c(c4c5nc(cc6nc(cc1[nH]2)C(C)=C6CC)C(C)=C5C(=O)C4)[C@@](C)(CCC(=O)NCC(=O)N[C@@H](CC(=O)O)C(=O)N[C@@H](CCC(=O)O)C(=O)N[C@H](C(=O)N[C@@H](CC(=O)O)C(=O)NCC(=O)N[C@@H](CO)C(=O)NCC(=O)N[C@@H](CCCCNC(=O)CCCN(C)c1ccc(/N=N/c2ccc4nc5ccc(N(CC)CC)cc5[n+](-c5ccccc5)c4c2)cc1)C(=O)O)C(C)C)C3(C)C` the viability at 1 µM [1] was 106%, the viability at 1 µM [2] was 90% and the viability at 1 µM [3] was 58%. It also gave a viability at 1 µM [4] of 6%, a viability at 5 µM [5] of 105% and a viability at 5 µM [6] of 86%. For the same molecule, the viability at 5 µM [7] was 20%, the viability at 5 µM [8] was 4% and the viability at 15 µM [9] was 108%. The viability at 15 µM [10] was 56%, the viability at 15 µM [11] was 11% and the viability at 15 µM [12] was 5%. It also gave a viability at 30 µM [13] of 117%, a viability at 30 µM [14] of 41% and a viability at 30 µM [15] of 7%. For the same molecule, the viability at 30 µM [16] was 4%.
